By EC50 is commonly meant the midpoint of the concentration-response curve.

The values below come from ChEMBL document CHEMBL1154198, “Chemical genetics of Plasmodium falciparum” (Nature, 2010).

Series [1] relates to Plasmodium falciparum. The series is described as follows: ST_JUDE: Plasmodium falciparum 3D7 EC50 (uM) as measured by SYBR green dye. It counts as functional, organism-based.
Series [2] deals with Plasmodium falciparum. Description: ST_JUDE: Plasmodium falciparum K1 EC50 (uM) as measured by SYBR green dye. The class given is functional, organism-based.
Series [3] has as its system Plasmodium falciparum. The series is described as follows: ST_JUDE: Cytotoxicity against Plasmodium falciparum 3D7. It counts as functional, organism-based. The method in brief: (§1)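 Asexual P. falciparum grown in human erythrocytes, exposed to compounds for 72 h, and growth read as the DNA quantity in treated versus control cultures. Dose-response run at 12 concentrations from 10 μM to 5 nM.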

In series [4] the test system is Plasmodium falciparum. The series is described as follows: ST_JUDE: Cytotoxicity against Plasmodium falciparum K1. The class given is functional, organism-based. Put shortly: as §1
Series [5] has as its system Plasmodium falciparum. Description: ST_JUDE: Cytotoxicity against Plasmodium falciparum V1/S. It counts as functional, organism-based.
Series [6] has as its system Toxoplasma gondii. Description: ST_JUDE: Growth inhibition of to Toxoplasma gondii, in human U-2OS cells, as measured by luciferase. It counts as functional, organism-based. As to conditions: RH, U2OS. Put shortly:
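T. gondii parasites engineered to express luciferase; drug sensitivity read by luminescence.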

For series [7], the system named is Trypanosoma brucei. The series is described as follows: ST_JUDE: Cytotoxicity using luciferase to measure ATP as an indicator of the viability of Trypanosoma brucei. It counts as functional, organism-based.
The test system of series [8] is Leishmania major. Description: ST_JUDE: Cytotoxicity using Alamar Blue to measure viability of Leishmania major. It counts as functional, organism-based. Put shortly:
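L. major promastigotes; drug susceptibility read with Alamar Blue.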

The nature of series [9]: ST_JUDE: Cytotoxicity using luciferase to measure ATP as an indicator of the viability of human foreskin fibroblast cells (BJ). The class given is toxicity, cell-based.
The nature of series [10]: ST_JUDE: Cytotoxicity using luciferase to measure ATP as an indicator of the viability of human epithelial hepatocellular carcinoma cells (HepG2). It counts as toxicity, cell-based.
The nature of series [11]: ST_JUDE: Cytotoxicity using luciferase to measure ATP as an indicator of the viability of human epithelial embryonic kidney cells (HEK293). It counts as toxicity, cell-based.
Series [12] is described as follows: ST_JUDE: Cytotoxicity using luciferase to measure ATP as an indicator of the viability of human Burkitt''s lymphoma lymphoblast cells (Raji). It counts as toxicity, cell-based.
The test system of series [13] is Plasmodium falciparum. The series is described as follows: ST_JUDE: Cytotoxicity against Plasmodium falciparum Dd2. It counts as functional, organism-based.
Series [14] has as its system Plasmodium falciparum. The series is described as follows: ST_JUDE: Cytotoxicity against Plasmodium falciparum W2. It counts as functional, organism-based.
Series [15] relates to Plasmodium falciparum. The series is described as follows: ST_JUDE: Cytotoxicity against Plasmodium falciparum SB-A6. The class given is functional, organism-based.
In series [16] the test system is Plasmodium falciparum. The series is described as follows: ST_JUDE: Cytotoxicity against Plasmodium falciparum D10 transfected with yeast DHOD. It counts as functional, organism-based.

With `CCCO/C(O)=C1\C(C)=NC2=C(C(=O)CC(c3ccc(OC)c(OC)c3)C2)C1c1ccccc1F` (stereo unspecified), the EC50 is 0.05 µM in series [1]; 0.0517 µM in series [2]; 0.111 µM in series [3]; 0.0825 µM in [4]; 0.106 µM in [5]; more than 22.5 µM in [6]. Moreover, the EC50 in series [7] was 6.57 µM; in series [8] it was more than 17.6 µM; in [9] it was 0.0018 µM; in [10], more than 41.1 µM; in series [11], 35.9 µM; in series [12] it was more than 41.1 µM. Besides, the EC50 in [13] was 0.0894 µM; in series [14] it was 0.0639 µM; in [15] it was 0.0363 µM; in series [16], 0.0405 µM.
Regarding `CCOc1ccc2nc3cc(N)ccc3c(N)c2c1`, the EC50 in series [1] was 1.12 µM; in [2] it was 0.582 µM; in [3], 1.94 µM; in [4] it was 1.73 µM; in series [5], 2 µM; in [6], more than 17.9 µM. The EC50 in [7] was 7.47 µM; in series [8] it was more than 14 µM; in series [9], 17.9 µM; in [10] it was more than 32.6 µM; in series [11] it was more than 32.6 µM; in [12], more than 32.6 µM. The EC50 is 0.294 µM in series [13], 0.758 µM in series [14], 2.38 µM in series [15] and 2.39 µM in series [16].
As to `CCOC(=O)C1(Cc2ccccc2)CCN(Cc2cccc(OC)c2O)CC1`, the EC50 was 2.29 µM in [1]; 1.05 µM in [2]; 1.49 µM in series [3]; 0.645 µM in series [4]; 0.908 µM in series [5]; more than 20.3 µM in series [6]. Besides, the EC50 was 30.9 µM in series [7]; more than 15.8 µM in series [8]; more than 37 µM in series [9]; more than 37 µM in series [10]; more than 37 µM in series [11]; more than 37 µM in series [12]. For the same molecule, the EC50 in [13] is 1.76 µM; in series [14], 1.43 µM; in [15], 3 µM; in series [16], 2.55 µM.
For `COc1ccc(Nc2cc(C)c3ccc(O)cc3n2)cc1`, the EC50 in [1] is 0.545 µM; in [2], 0.216 µM; in series [3], 0.688 µM; in series [4], 0.241 µM; in series [5] it was 0.307 µM; in series [6] it was 25.4 µM. The EC50 in series [7] is more than 45.4 µM; in series [8] it was more than 20.3 µM; in [9], more than 47.4 µM; in [10], 43 µM; in [11], more than 47.4 µM; in series [12] it was more than 47.4 µM. Besides, the EC50 was found to be 0.709 µM in [13], 0.284 µM in series [14], 1.23 µM in series [15] and 1.07 µM in series [16].
Consider `CCOC(=O)c1cnc2c(OC)cccc2c1Nc1ccc(OC)c(OC)c1`, for which the EC50 in series [1] was 0.858 µM; in [2] it was 0.804 µM; in series [3], 0.476 µM; in [4] it was 0.651 µM; in series [5], 0.865 µM; in series [6], more than 24.7 µM. Also, the EC50 in series [7] was more than 43.2 µM; in series [8], more than 19.3 µM; in series [9] it was more than 45.1 µM; in series [10] it was more than 45.1 µM; in series [11], more than 45.1 µM; in [12], more than 45.1 µM. Besides, the EC50 in series [13] was 0.676 µM; in [14], 2.7 µM; in [15], more than 11.6 µM; in series [16], more than 11.6 µM.
With `COC(=O)c1ccc(NC(=O)C2c3ccccc3C(=O)N(CC(C)C)C2c2cccs2)cc1` (stereo unspecified), the EC50 in series [1] is 0.998 µM; in [2], 1.22 µM; in series [3], 1.16 µM; in [4], 1.52 µM; in series [5] it was 1.73 µM; in series [6], more than 21.2 µM. Further, the EC50 in [7] was 2.33 µM; in [8] it was more than 16.6 µM; in series [9], more than 38.7 µM; in series [10], more than 38.7 µM; in series [11] it was more than 38.7 µM; in [12], more than 38.7 µM. The EC50 in series [13] was 1.25 µM; in series [14] it was more than 9.94 µM; in series [15], 2.26 µM; in [16], 1.36 µM.
In the case of `Cc1ccc(N2C(N)=NC(N)=NC2(C)C)cc1`, the EC50 in series [1] is 0.0333 µM; in series [2], 0.989 µM; in series [3], 0.0214 µM; in series [4], 0.676 µM; in series [5], more than 8.97 µM; in series [6], 5.71 µM. The EC50 in series [7] is more than 33.5 µM; in series [8], more than 15 µM; in series [9], more than 34.9 µM; in [10], more than 34.9 µM; in series [11] it was more than 34.9 µM; in series [12], more than 34.9 µM. For the same molecule, the EC50 in [13] was 2.03 µM; in series [14] it was 0.729 µM; in series [15] it was 0.0151 µM; in series [16], 0.785 µM.
`CCCO/C(O)=C1\C(C)=NC2=C(C(=O)CC(c3ccc(OC)c(OC)c3)C2)C1c1cccc(C)c1` (stereo unspecified): the EC50 is 0.574 µM in series [1]; 0.386 µM in series [2]; 0.72 µM in series [3]; 0.39 µM in series [4]; 0.634 µM in [5]; more than 24.3 µM in series [6]. Also, the EC50 in series [7] is 11.3 µM; in series [8], more than 19 µM; in series [9] it was more than 44.3 µM; in series [10] it was 41 µM; in series [11], more than 44.3 µM; in series [12], more than 44.3 µM. Also, the EC50 in series [13] is 1.34 µM; in series [14], 4.56 µM; in [15] it was 0.297 µM; in series [16] it was 0.456 µM.
With `COc1ccc(C2CC3=NC(C)=C(C(=O)OC(C)C)C(c4ccccc4Cl)C3=C(O)C2)cc1OC` (stereo unspecified), the EC50 in series [1] stood at 0.0358 µM; in [2], 0.0178 µM; in [3], 0.087 µM; in series [4], 0.0538 µM; in series [5] it was 0.0876 µM; in [6] it was 14.6 µM. Moreover, the EC50 in series [7] is 6.77 µM; in series [8], more than 17.6 µM; in series [9] it was more than 41.2 µM; in [10], more than 41.2 µM; in series [11], more than 41.2 µM; in series [12], more than 41.2 µM. The EC50 stood at 0.0582 µM in series [13], 0.0406 µM in series [14], 0.035 µM in series [15] and 0.0455 µM in series [16].
For the molecule `O=[N+]([O-])c1ccc2c(c1)c1ccccc1n2Cc1ccccc1O`, the EC50 in [1] was 1.26 µM; in [2] it was 1.25 µM; in [3], 1.3 µM; in [4] it was 1.07 µM; in series [5], more than 9.06 µM; in [6], more than 19.3 µM. Further, the EC50 in [7] was 24.5 µM; in [8], more than 15.1 µM; in series [9], more than 35.3 µM; in series [10], more than 35.3 µM; in [11], more than 35.3 µM; in series [12], 18.2 µM. Further, the EC50 in series [14] came to 3.7 µM; in series [15] it was 2.32 µM; in [16], 1.8 µM.
As for `CCCCCOc1ccc(N(C(C)=O)C2=C(N3CCOCC3)C(=O)c3ccccc3C2=O)cc1`, the EC50 in series [1] was 0.327 µM; in [2] it was 0.208 µM; in [3], 0.075 µM; in series [4], 0.0775 µM; in series [5], 0.07 µM; in series [6], more than 19.8 µM. For the same molecule, the 50% effective concentration (EC50) is 1.84 µM in [7]; more than 15.5 µM in series [8]; more than 36.2 µM in series [9]; 22.6 µM in series [10]; more than 36.2 µM in series [11]; 3.26 µM in series [12]. The EC50 was 1.47 µM in series [13], more than 9.29 µM in series [14], 0.0596 µM in series [15] and 0.0362 µM in series [16].
On to `O=C(c1ccccc1)N1CCN(c2ccccc2NC(=O)C(Cl)(Cl)Cl)CC1`, for which the EC50 in [1] is 1.45 µM; in series [2], 0.877 µM; in [3] it was 0.918 µM; in series [4], 0.838 µM; in series [5] it was 1.11 µM; in series [6], more than 18.4 µM. The EC50 in [7] was 26.8 µM; in [8], more than 14.4 µM; in [9] it was more than 33.7 µM; in series [10] it was more than 33.7 µM; in series [11], more than 33.7 µM; in series [12] it was more than 33.7 µM. In addition, the EC50 is 2.77 µM in series [13], more than 8.65 µM in series [14], 1.34 µM in [15] and 4.19 µM in series [16].
On to `C=CCN1C=CC=C/C1=C\c1sc2ccccc2[n+]1C`, for which the EC50 in series [1] is 1.99 µM; in [2] it was 1.2 µM; in series [3], 1.19 µM; in series [4], 0.94 µM; in series [5], more than 9.08 µM; in series [6], more than 19.4 µM. Further, the EC50 in series [7] was 10.7 µM; in series [8], 0.0503 µM; in series [9] it was more than 35.4 µM; in series [10] it was more than 35.4 µM; in series [11], more than 35.4 µM; in series [12], 8.34 µM. For the same molecule, the EC50 in series [14] is 6.16 µM; in series [15], 2.98 µM; in series [16] it was 5.69 µM.
